These results are taken from ChEMBL document CHEMBL1156729, “Novel synthesis and pharmacological evaluation as alpha2-adrenoceptor ligands of O-phenylisouronium salts” (Bioorg Med Chem, 2008).

The nature of the test: Displacement of [3H]RX821002 from alpha2 adrenoceptor in human prefrontal cortex neural membrane. The test is classed as tissue-based. An outline of the steps:
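Postmortem human PFC P2 membranes (homogenized in 5 mM Tris–HCl pH 7.4, 1 mM MgCl2, 0.25 M sucrose; stored at −70 °C) incubated in 50 mM Tris–HCl pH 7.5 with 1 nM [3H]RX821002 and competitor (10 concentrations) 30 min at 25 °C. Bound ligand separated by GF/C filtration and counted by scintillation. Non-specific binding with 10^-5 M adrenaline. Ki by one-site nonlinear regression, expressed as pKi.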
Compound `COC1(C2=NCCN2)COc2ccccc2O1` (stereo unspecified) gave a pKi of 9.04.
For `N=C(N)Oc1ccc(Oc2ccc(OC(=N)N)cc2)cc1` the value was 4.72; for `N=C(N)Oc1ccc(Sc2ccc(OC(=N)N)cc2)cc1`, 5.1.
`N=C(N)Nc1ccc2c(c1)CCCC2` gave a pKi of 7.11.
With `N=C(N)Oc1ccc(Cc2ccc(O)cc2)cc1` the figure was 4.98.
For `Cc1ccc(OC(=N)N)cc1` the value was 5.09; for `N=C(N)Oc1ccc2c(c1)CCC2`, 5.27; for `N=C(N)Oc1ccc2c(c1)CCCC2`, 5.35.
As to `N=C(N)Oc1ccc(Cc2ccc(OC(=N)N)cc2)cc1`, the negative-log Ki (pKi) stood at 5.4.
For `N=C(N)Oc1ccc(Sc2ccc(O)cc2)cc1` the value was 4.94; for `N=C(N)Oc1ccc(Oc2ccc(O)cc2)cc1`, 4.49.
